TRPC6 act – activates the mouse TRPC6 cation channel; B-score at 10 µM; actives 0.13% (n = 310,000); HEK293-TRPC6 membrane potential dye fluorescence; active compounds read high;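 active means B-score of the integrated fluorescence ratio above library mean plus 3 SD, and starting fluorescence ratio within library mean plus 5 SD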;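 further: higher score means more depolarization so channel activation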
Target sequence (Q61143 whole entry, looked up): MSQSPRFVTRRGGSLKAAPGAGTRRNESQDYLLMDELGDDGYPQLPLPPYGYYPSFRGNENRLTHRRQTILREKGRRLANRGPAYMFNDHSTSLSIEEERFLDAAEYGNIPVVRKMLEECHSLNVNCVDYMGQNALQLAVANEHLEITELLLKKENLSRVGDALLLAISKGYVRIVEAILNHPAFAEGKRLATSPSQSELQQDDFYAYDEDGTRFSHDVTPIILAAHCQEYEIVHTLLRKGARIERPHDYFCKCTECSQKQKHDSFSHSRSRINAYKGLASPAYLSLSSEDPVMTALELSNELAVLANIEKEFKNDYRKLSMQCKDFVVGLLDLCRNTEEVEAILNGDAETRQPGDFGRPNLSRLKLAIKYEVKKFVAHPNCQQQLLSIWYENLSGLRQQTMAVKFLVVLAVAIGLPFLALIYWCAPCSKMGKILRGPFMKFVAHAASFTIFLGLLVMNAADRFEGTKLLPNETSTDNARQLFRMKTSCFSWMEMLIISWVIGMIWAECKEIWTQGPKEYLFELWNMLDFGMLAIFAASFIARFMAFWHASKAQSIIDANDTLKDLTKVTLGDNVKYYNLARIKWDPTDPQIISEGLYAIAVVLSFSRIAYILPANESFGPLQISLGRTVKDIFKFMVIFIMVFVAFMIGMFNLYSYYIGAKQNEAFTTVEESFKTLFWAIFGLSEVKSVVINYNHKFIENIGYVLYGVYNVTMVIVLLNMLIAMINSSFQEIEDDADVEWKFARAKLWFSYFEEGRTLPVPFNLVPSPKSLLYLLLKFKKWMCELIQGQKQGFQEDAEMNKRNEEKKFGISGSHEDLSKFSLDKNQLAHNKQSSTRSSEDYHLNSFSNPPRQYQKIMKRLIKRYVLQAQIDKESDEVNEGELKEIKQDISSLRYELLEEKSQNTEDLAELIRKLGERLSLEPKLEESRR
TRPC4 block – TRPC4 (mouse) channel inhibition; actives 0.39% (n = 300,000); B-score at 10 µM; AID 2247; HEK293 TRPC4beta/mu-opioid, DAMGO-evoked Fluo4 calcium flux; active compounds read low; Q9QUQ5;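 active means B-score over 3 SD under the library average, no early fluorescence shift, positive overall ratio signal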
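Material: HEK293 cells with stable TRPC4beta plus mu-opioid receptor expression; probe or stimulus: DAMGO in two steps, submaximal then maximal; technique: Fluo4 calcium fluorescence by kinetic imaging, 5 s 1 Hz baseline; measure: integrated fluorescence ratio relative to baseline, converted to per-well B score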
TRPC4 PAM – TRPC4 (mouse) allosteric potentiation. HEK293 TRPC4beta/mu-opioid, DAMGO EC20, Fluo-4 Ca2+ flux; active compounds read high. actives 0.42% (n = 310,000). Q9QUQ5. B-score at 10 µM;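 active means B-score of calcium response area above 5 SD of library B-scores, with initial fluorescence ratio within 5 SD of library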
TRPC4 act – activators of mouse TRPC4 channel; HEK293 TRPC4beta/mu-opioid, Fluo4 calcium fluorescence; active compounds read high; B-score at 10 µM; actives 0.49% (n = 310,000); AID 2237; Q9QUQ5;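 active means B-score above 5 SD of library B-scores, and initial fluorescence ratio not above library mean plus 5 SD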;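 further: positive B-score marks a calcium rise read as TRPC4 activation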
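Assay system – TRPC4beta and mu-opioid receptor HEK293 stable cells · Measured by – Fluo4 fluorescence, kinetic · Schedule – dye loading 45 min room temperature, 110 s kinetic read · Read-out – B-scored integrated calcium fluorescence ratio · Controls – buffer and maximal DAMGO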
TRPC6 inh – blocks the mouse TRPC6 cation channel. HEK293-TRPC6, membrane potential dye, ACh-evoked depolarization; active compounds read low. actives 1.1% (n = 310,000). B-score at 10 µM. Q61143;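 active means B-score under library mean minus 3 SD, initial fluorescence not abnormally high, positive integrated signal ratio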;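 further: B-score derived from integrated fluorescence ratio over the kinetic read; more negative B-score means stronger inhibition of depolarization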
TRPC4 spec 2 – second selectivity test of TRPC6 inhibitors: effect on mouse TRPC4; shares compounds with TRPC6 inh; HEK293 TRPC4/MOR, membrane potential dye fluorescence; channel activated by saturating DAMGO dose; inhibition, % at 10 µM; actives 42% (n = 920);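 active means compounds whose fluorescence signal differed from control wells by over 3 SD, either direction, in both duplicate plates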
TRPC4 spec – tests whether TRPC6 inhibitors also affect mouse TRPC4; shares compounds with TRPC6 inh; HEK293 TRPC4/mu-opioid, membrane potential fluorescence; activity change, negative = inhibition, % at 10 µM; actives 61% (n = 920); AID 2777;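 active means rise or fall in signal beyond 3 SD of buffer-only wells in both replicate plates, either sign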;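 further: integrated kinetic ratio of fluorescence range over baseline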
HEK293 MPD ctr 2-1 – second check of TRPC6 inhibitor effects in parental HEK293 cells. shares compounds with TRPC6 inh. signal change vs control, % at 10 µM. actives 31% (n = 920). parental HEK293 membrane potential dye fluorescence; maximal acetylcholine challenge after compound addition;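 active means membrane potential signal moving either way by over 3 SD of the maximum-effect control, in both duplicate plates, meaning non-specific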
HEK293 MPD ctr-1 – parental HEK293 nonspecific activity of TRPC6 inhibitors. membrane potential signal change, % at 10 µM. actives 60% (n = 920). parental HEK293 membrane potential dye fluorescence. shares compounds with TRPC6 inh. AID 2780;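 active means membrane potential signal shifting up or down by more than 3 SD of buffer-only wells, on both duplicate plates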
HEK293 MPD ctr-2 – checks TRPC6 modulator effects in parental HEK293 cells | shares compounds with TRPC6 inh | actives 51% (n = 2,400) | AID 488924 | membrane potential dye fluorescence | membrane potential signal change, % at 10 µM;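 active means membrane potential signal moves up or down beyond 5 SD from buffer-only wells, on both duplicate plates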
HEK293 MPD ctr 2-2 – parental HEK293 nonspecific activity of TRPC6 modulators, second screen. shares compounds with TRPC6 inh. AID 488926. inhibition, % at 10 µM. membrane potential dye fluorescence; after compound, maximal acetylcholine stimulation. actives 14% (n = 2,400);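 active means membrane potential signal drops by more than 5 SD from the mean control signal, in both duplicate plates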
TRPC4 ctr mod – mouse TRPC4 off-target activity of TRPC6 modulators | shares compounds with TRPC6 inh | HEK293 TRPC4/mu-opioid, membrane potential fluorescence | percent change from control (negative = decrease, positive = increase), % at 10 µM | actives 69% (n = 2,400) | AID 488927;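 active means membrane potential signal moved up or down beyond 5 SD of buffer control wells, in both duplicate plates, actives on both sides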
TRPC4 ctr inh 2 – second selectivity test of TRPC6 modulators against mouse TRPC4; inhibition, % at 10 µM; actives 55% (n = 2,400); AID 488928; shares compounds with TRPC6 inh; HEK293 TRPC4/mu-opioid, membrane potential dye fluorescence; stimulated with maximal-effect DAMGO;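 active means drop in membrane potential signal beyond 5 SD of the control wells in both duplicate plates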;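 further: TRPC4 counter screen for TRPC6 hits run under conditions tuned for TRPC6 not TRPC4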
TRPC6 block conf – mouse TRPC6 inhibitor confirmation | actives 43% (n = 3,300) | shares compounds with TRPC6 inh | HEK293-TRPC6, membrane potential dye, ACh-evoked depolarization | inhibition, % at 10 µM;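 active means fluorescence ratio falls more than 5 SD below the full-stimulation control mean, in both duplicate runs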;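 further: integrated fluorescence ratio of peak minus minimum over baseline after agonist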
TRPC6 act confirm – mouse TRPC6 activator confirmation. activation, % at 10 µM. actives 11% (n = 2,800). shares compounds with TRPC6 inh. HEK293-TRPC6 membrane potential dye fluorescence, FDSS. AID 488961;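 active means ratio signal rise beyond 5 SD above unstimulated control wells' mean, seen in both duplicate runs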
Of the large screens only hits and unclear results are named; the others gave an inactive call (follow-up assays come after a bar, where shown). In the library only some 2.3% were active in any assay of this set; here they are far more common.

CCCn1c(=N)c(C#N)cc2c(=O)n3ccccc3nc21	TRPC6 inh -8.3 | HEK293 MPD ctr-2 -260% | HEK293 MPD ctr 2-2 inactive | TRPC4 ctr mod -44% | TRPC4 ctr inh 2 44% | TRPC6 block conf 38% | TRPC6 act confirm inactive
CCCCOc1ccc(CSCCN)cc1Cl	TRPC6 inh -6.2 | HEK293 MPD ctr-2 inactive | HEK293 MPD ctr 2-2 inactive | TRPC4 ctr mod inactive | TRPC4 ctr inh 2 59% | TRPC6 block conf 45% | TRPC6 act confirm inactive
Cn1c(=O)c2c(nc(SCCN3CCCCC3)n2Cc2ccc(Cl)cc2)n(C)c1=O	TRPC4 PAM 40, TRPC4 act 80, TRPC6 inh -6.2 | HEK293 MPD ctr-2 -121% | HEK293 MPD ctr 2-2 inactive | TRPC4 ctr mod 26% | TRPC4 ctr inh 2 93% | TRPC6 block conf inactive | TRPC6 act confirm inactive
NC(=O)COC(=O)c1cc(-c2cccs2)nn1-c1ccccc1	none (no result: TRPC4 block)
CCOC(=O)c1c(NC(=O)CSc2nnc(C)s2)sc2c1CCN(C)C2	TRPC6 inh -5.81 | HEK293 MPD ctr-2 -65.0% | HEK293 MPD ctr 2-2 inactive | TRPC4 ctr mod -15.5% | TRPC4 ctr inh 2 inactive | TRPC6 block conf inactive | TRPC6 act confirm inactive
CC(=O)c1c(C)nc2cc(Cl)ccc2c1N	TRPC6 inh -5.8 | HEK293 MPD ctr-2 -66% | HEK293 MPD ctr 2-2 inactive | TRPC4 ctr mod -12% | TRPC4 ctr inh 2 32% | TRPC6 block conf inactive | TRPC6 act confirm inactive
CCN(CC)CCn1c(=N)n(CCOc2ccccc2)c2ccccc21	TRPC6 inh -12 | TRPC4 spec 2 52% | TRPC4 spec 15% | HEK293 MPD ctr 2-1 272% | HEK293 MPD ctr-1 6.5% | TRPC6 block conf inactive | TRPC6 act confirm inactive
Cc1occc1C(=O)N1CCN(S(=O)(=O)c2ccccc2)CC1	none
CCOCCCNc1c2c(nc3cc(-c4ccc(F)cc4)nn13)CCC2	none
O=C(Nc1cccc(F)c1)C1CCCN(c2cnccn2)C1 (stereo not drawn)	none
COc1cccc(-c2nc(C(=O)NCCCN3CCOCC3)cc3c2[nH]c2ccccc23)c1	TRPC6 inh -7.28 | TRPC4 spec 2 inactive | TRPC4 spec -10.1% | HEK293 MPD ctr 2-1 inactive | HEK293 MPD ctr-1 -158.5% | TRPC6 block conf inactive | TRPC6 act confirm inactive
CNC(=O)c1c2c(nc3ccc(Br)cc13)CCCC2	none
CN1CCN(c2nc3c(c(=O)n(C)c(=O)n3C)n2CCSc2nnnn2-c2ccccc2)CC1	TRPC6 inh -7.29 | HEK293 MPD ctr-2 -114.0% | HEK293 MPD ctr 2-2 99.5% | TRPC4 ctr mod -41.0% | TRPC4 ctr inh 2 56.0% | TRPC6 block conf 50.0% | TRPC6 act confirm inactive
N=c1c(C(=O)NCc2ccccc2)cc2c(=O)n3ccccc3nc2n1Cc1ccco1	none
COc1cc2nc(Nc3ccc(C)c(Cl)c3)nc(N)c2cc1OC	none
CCS(=O)(=O)c1nn2c(N)c(/C=C3/C=CC(=O)C(OC)=C3)c(=O)nc2s1	none
CC1CCCN(CCCNC(=O)c2ccc3c(c2)N(Cc2ccc(F)cc2)C(=O)c2ccccc2S3=O)C1 (stereo not drawn)	TRPC4 act 55, TRPC6 inh -5.1 | HEK293 MPD ctr-2 inactive | HEK293 MPD ctr 2-2 inactive | TRPC4 ctr mod inactive | TRPC4 ctr inh 2 77% | TRPC6 block conf 57% | TRPC6 act confirm inactive
COc1ccc(CNC(=O)C2Cc3cc(S(=O)(=O)N4CCCC4)ccc3N2C(C)=O)c(OC)c1 (stereo not drawn)	none
COc1ccc(/C=C2\C(=N)N3N=C(CC(=O)N4CCCCC4)SC3=NC2=O)cc1	TRPC6 act 12 | HEK293 MPD ctr-2 136% | HEK293 MPD ctr 2-2 inactive | TRPC4 ctr mod 22% | TRPC4 ctr inh 2 inactive | TRPC6 block conf inactive | TRPC6 act confirm 76%
COc1ccc(Br)c(C(=O)N2CCN(S(=O)(=O)c3cccs3)CC2)c1	none
Cn1c(SCc2c(Cl)cccc2Cl)nnc1-c1cccs1	TRPC6 inh -6.56 | HEK293 MPD ctr-2 274.5% | HEK293 MPD ctr 2-2 inactive | TRPC4 ctr mod 55.5% | TRPC4 ctr inh 2 inactive | TRPC6 block conf inactive
Cc1ccc(C(=O)N2CCCCC2)cc1S(=O)(=O)N1CCOCC1	none
Nc1cc2ccncc2c2ccccc12	TRPC6 inh -11 | HEK293 MPD ctr-2 -380% | HEK293 MPD ctr 2-2 78% | TRPC4 ctr mod -72% | TRPC4 ctr inh 2 86% | TRPC6 block conf 74% | TRPC6 act confirm inactive
NS(=O)(=O)c1ccc(CCNC(=O)NC2(C(F)(F)F)Oc3ccccc3O2)cc1	TRPC6 inh -5.74 | HEK293 MPD ctr-2 inactive | HEK293 MPD ctr 2-2 inactive | TRPC4 ctr mod inactive | TRPC4 ctr inh 2 inactive | TRPC6 block conf inactive | TRPC6 act confirm inactive
CSc1ncccc1C(=O)NCC(c1cccs1)N1CCOCC1 (stereo not drawn)	none
C=CCN1C(=O)C(C)NC1=S (stereo not drawn)	none
CCCn1c2ccccc2c2cnn(CC(=O)NCCCN3CCN(c4ccccc4)CC3)c(=O)c21	TRPC6 inh -5.3 | HEK293 MPD ctr-2 134% | HEK293 MPD ctr 2-2 inactive | TRPC4 ctr mod 8.0% | TRPC4 ctr inh 2 74% | TRPC6 block conf inactive
COc1ccc2c(c1)CCCN2C(N)=Nc1ccc(Cl)cc1	TRPC6 inh -6.46 | HEK293 MPD ctr-2 114.0% | HEK293 MPD ctr 2-2 inactive | TRPC4 ctr mod 16.0% | TRPC4 ctr inh 2 69.0% | TRPC6 block conf inactive

Screening results (PubChem BioAssay)
